# Experimental data reported in the RNAGym collection of RNA variant scans (doi:10.1126/science.aae0568).
# Fewer inactive variants are shown than the library holds.
# B1: tRNA (parent)
# chain: GUUCCGUUGGCGUAAUGGUAACGCGUCUCCCUCCUAAGGAGAAGACUGCGGGUUCGAGUCCCGUACGGAACG
# Variants of: B1
# Test: yeast fitness relative to wild type (ratio to wild type); higher = fitter; tRNA-Arg(CCU), competitive growth, 37 C, YPD
# How it was run: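 Amplicons of the tRNA-Arg(CCU) gene were sequenced, 100-nucleotide paired-end, from the start population and from each end population of a pooled yeast competition. The competition, in six parallel replicates, lasted 24 hours in YPD at 37°C. Fitness relative to wild type was calculated from changes in genotype frequencies. Genotypes had to have ≥ 100 starting reads, and estimates < 0.5 were set to 0.5.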
row,Variant,yeast fitness
1,GUUCCGUUGGCGUAAUGGUAACGCGUCUACCUCCUAAGGAGAAGACUGCGGGUUCGAGUCCCGCACGGCACG,≤ 0.5
2,GUUCCGUUGGCGUAAUGGUAACGCGUCUGCCUCCUAAGGAGUAGACUGCGGGUUCGAGUCCCGUACGGAACG,0.712
3,GUUCCGUUGGCGUAAUGGUAACGCGUCUGCCUCCUAAGGAGCAGACUGCGGGUUCGAGUCCCGUACGGAACG,0.685
4,GUUCCGUUGGCGUAAUGGUAACGCGUCUGCCUCCUAAGGAGGAGACUGCGGGUUCGAGUCCCGUACGGAACG,0.694
5,GUUCCGUUGGCGUAAUGGUAACGCGUCUACCUCCUAAGGAGAAGACCGCGGGUUCGCGACCCGUACGGAACG,≤ 0.5
6,GUUCCGUUGGCGUAAUGGUAACGCGUCUACCUCCUAAGGAGAAGACUGCGGGUACGUGUCCCGUACGGAACG,0.535
7,GUUCCGUUGGCGUAAUGGUAACGCGUCUGCCUCCUGAGGUGAAGACUGCGGGUUCGAGUCCCGUACGGAACG,≤ 0.5
8,GUUCCGUUGGCGUAAUGGUAACGCGUCUGCCUCCUGAGGAGAAGACUGCGGGUUCGAGUCCCGUACGGAACG,0.548
9,GUUCCGUUGGCGUAAUGGUAACGCGUCUGCCUCCUUAGGAGAAGACUGCGGGUUCGAGUCCCGUACGGAACG,0.569
10,GUUCCGUUGGCGUAAUGGUAACGCGUCUGCCUCCUAAGGAGCAGACUGCGGGUUCAAGUCCCGUACGGAACG,0.601
11,GUUCCGUUGGCGUAAUGGUAACGCGUCUGCCUCCUUAGGAGAAGACUGUGGGUUCGAGUCCCGUACGGAACG,0.538
12,GUUCCGUUGGCGUAAUGGUAACGCGUCUGCCUCCUAAGGAGGAGACUGCGGGUUCGAGUCCCGGACGGAACG,≤ 0.5
13,GUUCCGUUGGCGUAAUGGUAACGCGUCUGCCUCCUAAGGUGAAGACUGCGGGUUAGAGUCCCGUACCGAACG,≤ 0.5
14,GUUCCGUUGGCGUAAUGGUAACGCGUCUGCCUCCUAAGGCGCAGACUGCGGGUUCGAAUCCCGUACGGAACG,≤ 0.5
15,GUUCCGUUGGCGUAAUGGUAACGCGUCUGCCUCCUAGGGAGAAGACUGCGGGUUCGAGUUCCGUACGGCACG,≤ 0.5
16,GUUCCGUUGGCGUAAUGGUAACGCGUCUGCCUCCUUAGGAGAGGACUGCGGGUUCGAGUCCCGUACGGAACG,≤ 0.5
17,GUUCCGUUGGCGUAAUGGUAACGCGUCUGCCUCCUAGGGAGAAGUCUGCGGGUUCGAGUCCCGUACGCAACG,≤ 0.5
18,GUUCCGUUGGCGUAAUGGUAACGCGUCUGCCUCCUAAGGUGAAGACUGCGGGUUCGAGUCUCGUAUGGAACG,≤ 0.5
19,GUUCCGUUGGCGUAAUGGUAACGCGUCUGCCUCCUAGGGAGAAGACUGCGGGUUCGAGUCCCGUACGGAACG,0.599

row,Variant,yeast fitness
1,GUUCCGUUGGCGUAAUGGUAACGCGUCUGCCUCCUUAGGAGAAGAGUGCGGGUUCGAGUCCCGUACGGAACG,0.755
2,GUUCCGUUGGCGUAAUGGUAACGCGUCUGCCUCCUAAGGAGCAGACUGCGGCUUCGAGACCCGUACGGAACG,≤ 0.5
3,GUUCCGUUGGCGUAAUGGUAACGCGUCUGCCUCCUAUGGAGAAGACUGCGGAUUCGAGUCCCGUACGGAACG,0.546
4,GUUCCGUUGGCGUAAUGGUAACGCGUCUGCCUCCUAAGGAGGAGACUGCGGCUUCGAGUCCCGUACGGAACG,0.702
5,GUUCCGUUGGCGUAAUGGUAACGCGUCUGCCUCCUGAGGAGAUGACUGCGGGUUCGAGUCCCGUAAGGAACG,≤ 0.5
6,GUUCCGUUGGCGUAAUGGUAACGCGUCUGCCUCCUAAGGGGAAGACUGCGGGUUCGAGUCCCAUACGGAACG,≤ 0.5
7,GUUCCGUUGGCGUAAUGGUAACGCGUCUACCUCCUAAGGAGAAGACUGCGGGUUCGAGUCCCGCACGGAACG,0.632
8,GUUCCGUUGGCGUAAUGGUAACGCGUCUGCCUCCUAAGGUGAAGACUGCGGGUUCGAGUCCCGUUCGGAACG,≤ 0.5
9,GUUCCGUUGGCGUAAUGGUAACGCGUCUGCCUCCUAAGGAGGAGAAUGCGGGUUCGCGUCCCGUACGGAACG,≤ 0.5
10,GUUCCGUUGGCGUAAUGGUAACGCGUCUGCCUCCUAGGGAGAAGACUGCGGGUUCGAGUCCCGUACCGAACG,0.672
11,GUUCCGUUGGCGUAAUGGUAACGCGUCUACCUCCUAAGGAGAAGACUGCGGGUUCGAGCCCCGUACGGAACG,0.688
12,GUUCCGUUGGCGUAAUGGUAACGCGUCUACCUCCUAAGGAGAAGACUGCGGGAUCGAGUCCCGUACGGAACG,0.51
13,GUUCCGUUGGCGUAAUGGUAACGCGUCUGCCUCCUGAGGAGAAGACUGCGGGUUCGAGUCCCGUAGGGAACG,≤ 0.5
14,GUUCCGUUGGCGUAAUGGUAACGCGUCUGCCUCCUACGGAGAAGACUGCGGGUUCGAAUCCCGUACGGAACG,≤ 0.5
15,GUUCCGUUGGCGUAAUGGUAACGCGUCUGCCUCCUAAGGCGAAGACUGCGGGUUCGAGUCCCGUACGGAACG,0.685
16,GUUCCGUUGGCGUAAUGGUAACGCGUCUGCCUCCUAAGGUGAAGACUGCGGGUUCGAGUCCCGUACGGAACG,0.555
17,GUUCCGUUGGCGUAAUGGUAACGCGUCUACCUCCUAAGGAGAAGACUGCGGGUGCGAGUCCCGUACGGAACG,≤ 0.5
18,GUUCCGUUGGCGUAAUGGUAACGCGUCUGCCUCCUAAGGUGAGGAGUGCGGGUUCGAGUCCCGAACGGAACG,≤ 0.5
19,GUUCCGUUGGCGUAAUGGUAACGCGUCUGCCUCCUUAGGAGAAGUCUGCGGGUUAGAGUCCCGUACGGAACG,≤ 0.5
